From the array DNA melting data of Ke et al. (doi:10.1101/2024.01.08.574731) come the findings set out here.

Data set [1] in a line: folding enthalpy; higher = less favourable; fluorescence melt of hairpins on a sequencing array, two-state fit. The note with it: sodium 0.088 M. An outline of the steps: (§1)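 Bootstrapped two-state fits yielded melting temperature and folding enthalpy for library hairpins. Cy3 fluorescence, with annealed Cy3 and quencher oligos, was imaged on a sequenced MiSeq flow cell in 50 mM Na-HEPES pH 8.0, 25 mM NaCl in 2.5 °C steps up to 60 °C, and normalised to pre-quench Cy3 and to control constructs. Four replicates were combined by inverse variance, and fitted temperatures were raised by 9.35 °C to match UV melts.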

A short description of data set [2]: melting temperature; fluorescence melt of hairpins on a sequencing array, two-state fit, raised by 9.35 °C to match UV melts. The following applies: sodium 0.088 M. An outline of the steps:
as §1

Regarding GTCGGCGGAAACGCCAAC ((.((((....)))).)), the folding enthalpy in data set [1] was -12.7 kcal/mol. Moreover, the Tm in data set [2] is 48.2 °C.

In the case of GCACCCGAAAGGGATTGC ((((((....)))..))), in data set [1], the folding enthalpy is -18 kcal/mol. In addition, in data set [2], the Tm was 42.3 °C.

For GCGACAATCGC ((((...)))), the folding enthalpy in data set [1] was -13.9 kcal/mol. In data set [2], the Tm came out at 41.3 °C.

With GCGTTGAAAAACGC (((((....))))), in data set [1], the folding enthalpy is -30.2 kcal/mol. Besides, the Tm in data set [2] came to 61.2 °C.

For the sequence GGTTACGGAAACGTAACC (((((((....))))))), the folding enthalpy in data set [1] was -43 kcal/mol. Further, the Tm in data set [2] is 65.4 °C.

With GCATTTGGAAACGAATGC (((((.(....).))))), the folding enthalpy in data set [1] is -41.8 kcal/mol. The Tm in data set [2] amounted to 49 °C.

For the sequence GGTCTTGCGAAAGCAACC (((..(((....)))))), the folding enthalpy in data set [1] is -8.24 kcal/mol. The Tm in data set [2] is 28.8 °C.

Consider GTCGGAGGAAACTTCGAC ((((.((....)).)))), for which the folding enthalpy in data set [1] is -47.7 kcal/mol. For the same sequence, the Tm in data set [2] came to 51 °C.

For GCTGTGGGAAACCATGGC ((..(((....)))..)), in data set [1], the folding enthalpy is -33.5 kcal/mol. Moreover, the Tm in data set [2] was 44.5 °C.

With GTATGCGAAAGCATTAC ((((((....))).))), in data set [1], the folding enthalpy was -13.8 kcal/mol. Moreover, the Tm in data set [2] is 43.4 °C.

Take CTCACGAAAGTGAG (((((....))))): the folding enthalpy in data set [1] is -22.2 kcal/mol. The Tm in data set [2] amounted to 61 °C.

With GAAAACGCGAAAGCGTTC (((..(((....)))))), the folding enthalpy in data set [1] was -8.84 kcal/mol. The Tm in data set [2] was 41.1 °C.

Turning to CGCCGCGGAAACGCCGCG (((.(((....))).))), the folding enthalpy in data set [1] is -14.9 kcal/mol. Further, the Tm in data set [2] was 63.6 °C.

As for GGCTACGCGAAAGCGGCC (((..(((....)))))), in data set [1], the folding enthalpy was -17.2 kcal/mol. Moreover, in data set [2], the Tm was 56.9 °C.

As for GTTGATGAAAATCAAC ((((((....)))))), the folding enthalpy in data set [1] is -33.9 kcal/mol. Also, the Tm in data set [2] is 52.4 °C.

GTAGTAGGAAACTACTGC (.(((((....))))).): the folding enthalpy in data set [1] is -27.5 kcal/mol. In addition, in data set [2], the Tm came out at 45.7 °C.

As to GACTTGCGAAAGCAGTC (((.(((....)))))), in data set [1], the folding enthalpy was -17.4 kcal/mol. The Tm in data set [2] worked out at 51.9 °C.

Turning to CGTAGGAAACTACG (((((....))))), in data set [1], the folding enthalpy is -21 kcal/mol. For the same sequence, the Tm in data set [2] came out at 48.2 °C.

GAAAGCGAAAGCTACTTC ((((((....)))..))): the folding enthalpy in data set [1] is -14.6 kcal/mol. Further, the Tm in data set [2] was determined as 35.9 °C.

As to GATCCAGCCATGGATC ((((((....)))))), the folding enthalpy in data set [1] was -38.8 kcal/mol. The Tm in data set [2] was 58.7 °C.

Consider GTCTTAGAAATAAGAC ((((((....)))))), for which the folding enthalpy in data set [1] is -26.5 kcal/mol. Also, the Tm in data set [2] was 43.4 °C.

As to GGACTAGAAATAGTCC ((((((....)))))), the folding enthalpy in data set [1] was -33 kcal/mol. In data set [2], the Tm was determined as 52.9 °C.

Consider GGATGTCGAAAGACGTCC (((.(((....))).))), for which the folding enthalpy in data set [1] is -38.8 kcal/mol. The Tm in data set [2] came out at 61 °C.

For the sequence GTCGACACGAAAGTGGAC (((..(((....)))))), the folding enthalpy in data set [1] was -13.9 kcal/mol. Also, the Tm in data set [2] stood at 41.2 °C.

For the sequence GTCATTCGAAAGAACGAC (((.(((....))).))), the folding enthalpy in data set [1] was -31 kcal/mol. Besides, in data set [2], the Tm stood at 41.1 °C.

For GATCACGGAAACGTAATC (((.(((....))).))), the folding enthalpy in data set [1] was -20.3 kcal/mol. Moreover, the Tm in data set [2] was determined as 31.5 °C.

For GATCAACGCTTGATC ((((((...)))))), in data set [1], the folding enthalpy is -31.4 kcal/mol. The Tm in data set [2] was determined as 42 °C.

For the sequence GCGTGACGACGC ((((....)))), the folding enthalpy in data set [1] was -27.2 kcal/mol. For the same sequence, the Tm in data set [2] is 56.8 °C.

Consider GCGGTCGAAAGACACCGC ((((((....)))..))), for which, in data set [1], the folding enthalpy was -24.4 kcal/mol. In addition, in data set [2], the Tm came out at 53.3 °C.

Take GCCTAGCGAAAGCGGGGC (((..((....))..))): the folding enthalpy in data set [1] was -22.3 kcal/mol. In addition, the Tm in data set [2] was 65.9 °C.

As for GGTCCTCGAAAGAGACC (((.(((....)))))), the folding enthalpy in data set [1] is -31.3 kcal/mol. In addition, the Tm in data set [2] was found to be 48.1 °C.

With GACCCGGGAAACTGGGTC (((((.(....).))))), the folding enthalpy in data set [1] is -37.3 kcal/mol. In addition, the Tm in data set [2] amounted to 59.2 °C.

With GCCTATGCGAAAGCAGGC (((..(((....)))))), the folding enthalpy in data set [1] was -23.1 kcal/mol. In addition, in data set [2], the Tm was 54 °C.

As for GATCTCACTCGAGATC ((((((....)))))), the folding enthalpy in data set [1] is -50.8 kcal/mol. Also, the Tm in data set [2] was 52.1 °C.

Take GATCACTGTCGTGATC ((((((....)))))): the folding enthalpy in data set [1] is -37.3 kcal/mol. For the same sequence, the Tm in data set [2] was found to be 54.9 °C.

With GATCGAAGATTCGATC ((((((....)))))), in data set [1], the folding enthalpy was -35.5 kcal/mol. The Tm in data set [2] came out at 51.4 °C.

For the sequence GGTGCTCGAAAGAGACC (((.(((....)))))), in data set [1], the folding enthalpy was -19.4 kcal/mol. For the same sequence, the Tm in data set [2] came to 46.5 °C.
